# High-throughput results from PubChem.
# Rows were chosen to be rich in hits. Some 1.8% of all compounds tested hit in one or more screens of this group.
# M5 PAM – CHRM5 positive allosteric modulation; P08912; CHO-K1 hM5, Fluo-8 calcium, ACh EC20 PAM; 0% = ACh EC20, 100% = ACh EC100; activation, % at 3 µM; hit rate 0.3% among 360,000; AID 624038;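 active means activation above the run cutoff, the mean activation of all test compounds plus 3 SD, cut at about 18% in these data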
# Target sequence (P08912 whole entry, looked up): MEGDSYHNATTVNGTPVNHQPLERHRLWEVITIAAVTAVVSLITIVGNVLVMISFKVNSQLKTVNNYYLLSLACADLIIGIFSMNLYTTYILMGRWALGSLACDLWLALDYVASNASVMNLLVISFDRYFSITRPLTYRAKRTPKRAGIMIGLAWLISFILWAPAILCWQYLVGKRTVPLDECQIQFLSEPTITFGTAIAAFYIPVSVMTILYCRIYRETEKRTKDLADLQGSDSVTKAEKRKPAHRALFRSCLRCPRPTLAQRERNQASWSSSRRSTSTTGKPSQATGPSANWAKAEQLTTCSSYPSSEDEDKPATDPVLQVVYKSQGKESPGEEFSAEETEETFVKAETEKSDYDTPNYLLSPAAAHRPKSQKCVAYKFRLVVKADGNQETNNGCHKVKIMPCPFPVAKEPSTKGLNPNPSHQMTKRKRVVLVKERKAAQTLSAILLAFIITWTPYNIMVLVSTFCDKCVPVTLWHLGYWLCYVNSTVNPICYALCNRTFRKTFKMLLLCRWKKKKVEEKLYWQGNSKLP
#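 Assay system: CHO-K1 hM5 cells. Also added: acetylcholine at EC20 concentration, added after compound. Dosing: 3 µM, single dose. Times: compound preincubation 140 s before EC20 acetylcholine addition. Signal: Fluo-8 calcium fluorescence. Measure: % activation relative to EC20 and EC100 ACh responses. Repeats: singlicate, one well per test compound.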
# M4 ag – agonists of human muscarinic M4 receptor (CHRM4) | P08173 | activation, % at 3 µM | AID 624127 | CHO-K1 hM4/Gqi5, Fluo-8 calcium fluorescence; vehicle 0%, full acetylcholine response 100% | hit rate 0.14% among 360,000;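 active means activation above the run mean over all test wells plus 3 SD, cut at about 32% in these data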;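 further: peak over basal fluorescence ratio per well then scaled between controls; 0% = DMSO wells and 100% = acetylcholine at EC100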
# M4 PAM – positive allosteric modulators of human muscarinic M4 receptor; P08173; CHO-K1 hM4/Gqi5, Fluo-8 calcium fluorescence, ACh EC20; 0% = ACh EC20, 100% = maximal ACh; activation, % at 3 µM; hit rate 0.4% among 360,000; AID 624126;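 active means activation above its plate's cutoff, the mean activation of sample wells plus 3 SD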
# CHRM5 antagonist – CHRM5 antagonism in calcium assay | P08912 | CHO-hM5 cells, Fluo-8 calcium fluorescence, ACh EC80 | inhibition, % at 3 µM | hit rate 0.59% among 360,000 | AID 624040;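 active means inhibition above a per-plate cutoff, the mean of that plate's test compounds plus 3 SD, cut at about 27% in these data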;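 further: 0% = acetylcholine EC80 with DMSO and 100% = DMSO without agonist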
# CHRM5 agonist – agonists of human muscarinic M5 receptor (CHRM5). CHO-K1 hM5 cells, Fluo-8 calcium fluorescence; 0% DMSO wells, 100% maximal acetylcholine response. activation, % at 3 µM. hit rate 0.19% among 360,000. AID 624037;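 active means activation above the run's mean over test compounds plus 3 SD, cut at about 23% in these data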;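 further: signal is peak over basal fluorescence ratio across the kinetic read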
# CHRM4 antagonist – antagonists of human muscarinic M4 receptor (CHRM4); P08173; CHO-hM4 cells, ACh EC80, Fluo-8 calcium fluorescence; inhibition, % at 3 µM; hit rate 0.73% among 360,000; AID 624125;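 active means inhibition above its plate's cutoff, the mean inhibition of sample wells plus 3 SD, cut at about 27% in these data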;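 further: 0% = acetylcholine EC80 with DMSO and 100% = DMSO without agonist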
# Active calls of the source: *.
SMILES,M5 PAM,M4 ag,M4 PAM,CHRM5 antagonist,CHRM5 agonist,CHRM4 antagonist
O=C(OCC(=O)N1CCN(c2ccccc2)CC1)c1nc(Cl)ccc1Cl,2,3,3,2,0,2
CCCCCCNC(=O)c1cc(S(=O)(=O)N2CCc3ccccc32)ccc1F,0,0,3,7,-2,-1
C=CCC1(Cl)C(=O)C(Cl)=C(N2CCOCC2)C1(OC)OC (stereo not given),-9,1,-7,18,-1,0
O=C1NC[C@H](c2ccccc2)OC(=O)[C@@H](Cc2ccc(F)cc2)CC/C=C/C[C@H]1CC(=O)N(CCO)Cc1ccccc1,-39,26,-12,21,5,20
Cc1cc(C)c(C#N)c(SCC(=O)c2cccs2)n1,-7,5,75*,7,-6,37*
CCOC(=O)C1CCCN(C(=S)Nc2cccc(Cl)c2C)C1 (stereo not given),-17,2,0,11,28*,6
CCCn1c(N)c(C(=O)CSc2nnc3ccccn23)c(=O)n(C)c1=O,-4,2,27*,3,0,0
CCOc1ccc(CCNC(=O)CSc2n[nH]c(N)n2)cc1OCC,-8,0,-7,30*,-3,13
O=C1c2cccc(NCCNCCO)c2C(=O)c2cccc(NCCNCCO)c21,8,0,2,-11,2,-7
CC(=O)C1=C(C)NC(=S)NC1c1cc([N+](=O)[O-])ccc1O (stereo not given),3,1,12,-1,2,-7
CC(=O)c1cccc(NC(=O)C(C)OC(=O)c2cccc(S(=O)(=O)N3CCN(C)CC3)c2)c1 (stereo not given),-11,2,2,0,44*,-1
Nc1c(Br)cc2oc(-c3ccccc3)nc2c1Br,2,0,20,-11,-2,-7
CC(=O)C(Cc1cccc(F)c1)(Cc1cccc(F)c1)C(C)=O,-19,9,-10,9,-8,0
COc1ccc(CCNS(=O)(=O)c2ccc3c(c2)NC(=O)CCS3)cc1OC,20*,1,6,-6,6,-16
O=C(C(=O)N1CCN(c2ccccc2)CC1)c1ccncc1,3,4,-1,0,2,-1
O=C(NCCCN1CCC(Cc2ccccc2)CC1)c1ccc(CS(=O)c2ccccc2Cl)o1 (stereo not given),-19,7,-14,23,-2,28*
Cc1cc(C)nc(NS(=O)(=O)c2ccc(NC(=O)c3cccc(N4C(=O)CCC4=O)c3)cc2)n1,8,2,25*,20,3,6
c1ccc(-c2cncnc2)cc1,20*,2,4,-9,7,8
CCCOc1nnnn1-c1ccccc1,6,0,19*,0,-1,-4
NC(=O)C1CCN(CC(=O)NC(=O)NC2CCCC2)CC1,-1,2,20*,9,-1,-6
CCN=C(NCC)SC1CC(=O)N(c2ccc(OC)cc2)C1=O (stereo not given),-22,30,-9,17,7,19
Cc1ccc(C(=O)C2C(=O)c3ccccc3C2=O)cc1,5,1,6,-2,1,-10
O=C1CCCN1CCCNS(=O)(=O)c1ccc(F)cc1F,6,1,16,6,-3,0
CCc1nnc(NS(=O)(=O)c2ccc(NC(=S)NC(=O)/C=C/c3ccc(C(C)C)cc3)cc2)s1,-21,-1,-13,12,-7,27*
O=C(OCC(=O)N(C1CCCCC1)C1CCCCC1)c1ccc(Cl)nc1,6,1,20,-13,4,-7
SMILES,M5 PAM,M4 ag,M4 PAM,CHRM5 antagonist,CHRM5 agonist,CHRM4 antagonist
O=C(N/N=C1/CCSC1)c1cc(Br)ccc1O,-18,8,-4,45*,-1,-5
COc1ccc(CC(=O)Nc2nc(-c3ccc(OC)c(OC)c3)cs2)cc1OC,-12,25,-1,-1,23*,-14
CCOC(=O)c1ccc(NC(=S)NCCc2ccccc2)cc1,-18,13,-11,24,2,13
COc1ccc(-n2c(CSc3nc(C)cc(C)n3)nnc2SCC(=O)Nc2nccs2)cc1,-9,0,0,5,1,-3
CCC(=O)N1CCC1(C)C(=O)Nc1nccs1 (stereo not given),-1,0,-4,-7,0,-8
O=C1c2ccccc2C(Nc2cccnc2)N1Cc1ccccc1 (stereo not given),-12,14,-15,5,0,29*
CCN(CC)c1ccc(/C=N/NC(=O)c2ccc3c(c2)OCCO3)cc1,-11,4,-2,28*,-2,-6
O=C(CSc1ccc2ccccc2n1)NCCC1=CCCCC1,-13,-2,-6,30*,-8,-12
O=C(C[C@H]1C/C=C\C[C@@H](Cc2ccc(F)cc2)C(=O)OC[C@@H]2CCCN2C1=O)NCCO,-1,3,-3,3,7,-1
COc1ccc(Cl)cc1NC(=O)CSc1sc2c(O)cc(=O)[nH]c2c1C#N,15,7,23*,19,-1,4
CN1CCC(Oc2ccccc2Sc2ccccc2)CC1,-19,10,-43,78*,-6,74*
CC1(C(=O)Nc2ccc3c(c2)OCO3)CCN1C(=O)Cc1ccc(-c2ccccc2)cc1 (stereo not given),-15,13,-8,31*,9,27*
OCCC1CN(Cc2ccc(Oc3ncccn3)cc2)CCN1C1CCCC1 (stereo not given),5,1,-13,1,-6,12
O=C(CCCC1=NS(=O)(=O)c2ccccc2N1)N1CCN(c2ccccc2)CC1,-7,5,3,0,-4,-15
COc1ccc(S(=O)(=O)N(CC(=O)O)c2ccccc2)cc1,4,2,22*,-1,2,-12
S=C(NCc1ccccc1)Nc1ccc(Cl)cc1,-21,20,-12,18,4,5
O=C(COC(=O)/C=C/c1ccccc1Cl)NC1CC1,1,1,1,1,1,-1
CC[N+](C)(C)CC/C=C1/c2ccccc2Sc2ccc(Cl)cc21,-35,1,-17,99*,-20,96*
O=C1C=C(O)c2cccc(O)c2C1=O,3,0,4,3,4,-2
